ChEMBL document CHEMBL3259693, “Multitarget drug discovery for tuberculosis and other infectious diseases” (J Med Chem, 2014)
In brackets after ≈: the same amount, converted by molar mass. Activity calls are given as the source filed them. No cut-off for these calls is given here.

Experiments:
[1] = tested on: Mycolicibacterium smegmatis; assay: Induction of collapse in deltapH in Mycobacterium smegmatis inverted membrane vesicles at 30 to 150 uM by 31P NMR spectroscopy; format: functional
Bacillus subtilis = assay: Antimicrobial activity against Bacillus subtilis subsp. subtilis ATCC 6051 after 12 to 16 hrs by microbroth dilution method; format: functional, organism-based
Escherichia coli [2] = assay: Ratio of IC50 for Escherichia coli ATCC 29425 in presence of 10% fetal bovine serum to IC50 for Escherichia coli ATCC 29425; format: functional
Summary of the method: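 E. coli broth microdilution in LB. Culture was grown to OD600 ~0.4, diluted 500-fold, and exposed to compound from 0.3 mM, 2× serially diluted to 292 nM. Plates ran 3 h at 37 °C with or without 10% FBS. Viability was read by MTT at 570 nm, and IC50 was obtained by non-linear regression.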

Saccharomyces cerevisiae = assay: Antimicrobial activity against Saccharomyces cerevisiae ATCC 208352 after 48 hrs by microbroth dilution method; format: functional, organism-based; settings: ATCC 208352, 48 h
Escherichia coli [3] = assay: microbe, parasite or virus in culture; format: functional, organism-based; settings: ATCC 29425, 3 h
[4] = Therapeutic index, ratio of IC50 for human MCF7 cells to MIC for Mycobacterium tuberculosis ATCC 27294; format: cell-based; settings: MCF7 cells versus Mycobacterium tuberculosis ATCC 27294, read-out: TI
Staphylococcus aureus = assay: Antimicrobial activity against methicillin-resistant Staphylococcus aureus USA300; format: functional
[5] = tested on: Mycolicibacterium smegmatis; assay: Disruption of membrane potential in Mycobacterium smegmatis by DisC3(5) probe-based fluorescence spectrophotometry; format: functional, organism-based
Escherichia coli [6] = assay: Induction of collapse in deltapH in Escherichia coli inverted membrane vesicles by 31P NMR spectroscopy; format: functional, organism-based
[7] = molecular target: T1, 4,4'-diapophytoene synthase (Staphylococcus aureus, UniProt A9JQL9); assay: Inhibition of Staphylococcus aureus CrtM
T1 sequence (A9JQL9 whole entry): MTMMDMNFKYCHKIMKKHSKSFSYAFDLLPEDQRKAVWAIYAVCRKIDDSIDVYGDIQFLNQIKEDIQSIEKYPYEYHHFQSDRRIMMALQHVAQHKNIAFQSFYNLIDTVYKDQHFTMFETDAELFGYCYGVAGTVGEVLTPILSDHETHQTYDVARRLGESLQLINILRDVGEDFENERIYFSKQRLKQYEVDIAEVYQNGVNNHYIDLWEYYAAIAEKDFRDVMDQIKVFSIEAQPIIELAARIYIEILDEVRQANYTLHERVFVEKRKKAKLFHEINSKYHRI

[8] = tested on: Mycolicibacterium smegmatis; assay: microbe, parasite or virus in culture; format: functional; settings: ATCC 700084
[9] = Inhibition of Mycobacterium smegmatis MenA; design: species or system Mycolicibacterium smegmatis
Candida albicans = assay: Antimicrobial activity against Candida albicans CAI-4; format: functional, organism-based
[10] = Therapeutic index, ratio of IC50 for human MCF7 cells to IC50 for Plasmodium falciparum 3D7; format: cell-based; settings: MCF7 cells versus Plasmodium falciparum 3D7, read-out: Ratio IC50
[11] = Inhibition of Mycobacterium smegmatis MenG using radiolabeled S-adenosylmethionine as substrate after 1 hr by liquid scintillation counting analysis; design: species or system Mycolicibacterium smegmatis
[12] = tested on: Mycolicibacterium smegmatis; assay: Inhibition of respiration in Mycobacterium smegmatis after 5 mins by methylene blue reduction assay in presence of NADH; format: functional, organism-based
[13] = tested on: Mycolicibacterium smegmatis; settings: at 40 to 120 µM
Plasmodium falciparum = assay: Antimicrobial activity against Plasmodium falciparum 3D7 by intraerythrocytic assay; format: functional, organism-based
Squalene synthase = molecular target: T2, Squalene synthase (Homo sapiens, UniProt P37268); assay: Inhibition of human SQS
T2 sequence (P37268 whole entry): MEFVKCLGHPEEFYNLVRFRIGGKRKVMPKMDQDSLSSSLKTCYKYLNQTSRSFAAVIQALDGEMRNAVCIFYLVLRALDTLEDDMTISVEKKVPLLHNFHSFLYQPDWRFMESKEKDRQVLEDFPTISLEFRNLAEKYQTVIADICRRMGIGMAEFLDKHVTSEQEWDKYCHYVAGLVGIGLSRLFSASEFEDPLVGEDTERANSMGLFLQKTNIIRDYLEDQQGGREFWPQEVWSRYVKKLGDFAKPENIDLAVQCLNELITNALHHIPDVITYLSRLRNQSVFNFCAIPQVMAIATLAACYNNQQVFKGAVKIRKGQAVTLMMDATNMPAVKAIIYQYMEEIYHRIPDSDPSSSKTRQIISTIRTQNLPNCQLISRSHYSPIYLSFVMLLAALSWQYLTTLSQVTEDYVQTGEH

[14] = tested on: Mycobacterium tuberculosis; assay: microbe, parasite or virus in culture; format: functional; settings: ATCC 27294
MCF7 = assay: Cytotoxicity against human MCF7 cells assessed as growth inhibition by MTT assay; format: cell-based
[15] = Inhibition of Escherichia coli N-terminal strep-tagged MenA expressed in Escherichia coli C43 (DE3) assessed as demethylmenaquinone-3 formation after 30 mins by HPLC analysis
[16] = tested on: Mycobacterium tuberculosis; assay: Antimicrobial activity against Mycobacterium tuberculosis after 7 to 21 days by microdilution method; format: functional
[17] = tested on: Mycolicibacterium smegmatis; assay: Antimicrobial activity against Mycobacterium smegmatis after 10 hrs; format: functional

SMILES	IC50 (Bacillus subtilis) [µM]	IC50 (Saccharomyces cerevisiae) [µM]	IC50 (Escherichia coli [3]) [µM]	MIC (Staphylococcus aureus) [µM]	IC50 [5] [µM]	IC50 (Escherichia coli [6]) [µM]	MIC [8] [µM]	IC50 (Candida albicans) [µM]	IC50 [12] [µM]	IC50 (Plasmodium falciparum) [µM]	MIC [14] [µM]	IC50 (MCF7) [µM]	IC50 [15] [µM]	other results
CC(C)[C@@H]1NC(=O)[C@H](C)OC(=O)[C@@H](C(C)C)NC(=O)[C@@H](C(C)C)OC(=O)[C@H](C(C)C)NC(=O)[C@H](C)OC(=O)[C@@H](C(C)C)NC(=O)[C@@H](C(C)C)OC(=O)[C@H](C(C)C)NC(=O)[C@H](C)OC(=O)[C@@H](C(C)C)NC(=O)[C@@H](C(C)C)OC1=O	–	–	–	–	–	–	–	–	–	–	–	–	–	Activity [1]: inactive
CC(C)=CCC/C(C)=C/CNCCOC1C2CC3CC(C2)CC1C3 (stereo unspecified)	48	5.4	8.5	24 (≈ 7.96 µg/mL)	31	0.8	4.8 (≈ 1.59 µg/mL)	36	0.5	2.4	0.06 (≈ 0.0199 µg/mL)	30	0.4	Ratio IC50 (Escherichia coli [2]): 1.6; selectivity ratio [4]: 900; IC50 [7]: 100 µM; IC50 [9]: 4 µM; selectivity ratio [10]: 40; IC50 [11]: 15 µM; inhibition [13]: Active; IC50 (Squalene synthase): 100 µM
CC(C)=CCC/C(C)=C/CNCCOc1cccc2ccccc12	7.4	11	46	25 (≈ 8.09 µg/mL)	130	7.1	37 (≈ 12 µg/mL)	37	140	–	19 (≈ 6.15 µg/mL)	22	3.3	–
CO[C@@H]1C[C@@H](C[C@H]2CC[C@H](C)[C@H]([C@@H](C)C(=O)O)O2)O[C@]2(O[C@](C)([C@H]3CC[C@@](C)([C@@H]4O[C@@H]([C@H]5O[C@@](O)(CO)[C@H](C)C[C@@H]5C)C[C@@H]4C)O3)C[C@H]2C)[C@@H]1C	–	–	–	–	–	–	–	–	–	–	–	–	–	Activity [1]: Active
CC(C)=CCC/C(C)=C/CNC(=O)COC1C2CC3CC(C2)CC1C3 (stereo unspecified)	–	–	–	–	150	12	18 (≈ 6.22 µg/mL)	–	330	18	2.2 (≈ 0.76 µg/mL)	35	5.8	–
CC(C)=CCC/C(C)=C/COCCOC1C2CC3CC(C2)CC1C3 (stereo unspecified)	–	–	–	–	150	15	150 (≈ 49.9 µg/mL)	–	600	24	–	220	4.2	–
CC(C)=CCC/C(C)=C/CNCCO[C@@H]1C[C@@H]2CC[C@@]1(C)C2(C)C	5.4	2.7	36	24 (≈ 8.01 µg/mL)	44	0.8	4.8 (≈ 1.6 µg/mL)	19	0.3	–	0.15 (≈ 0.05 µg/mL)	3.9	3.2	Ratio IC50 (Escherichia coli [2]): 1.6; EC50 [5]: 15 µg/mL (≈ 45 µM); IC50 [9]: 8 µM; IC50 [11]: 5.7 µM; Activity [1]: Active
CC[C@@H](CO)NCCN[C@@H](CC)CO [ETHAMBUTOL]	–	–	–	–	–	–	–	–	–	–	–	–	–	MIC [16]: 9.8 µM (≈ 2 µg/mL); MIC [17]: 4.9 µM (≈ 1 µg/mL)
CC(C)=CCC/C(C)=C/C[N+](C)(C)CCOC1C2CC3CC(C2)CC1C3 (stereo unspecified)	8.6	31	76	16	51	18	24	37	0.5	0.16	1.6	6.5	1	–
CC(C)=CCC/C(C)=C/COCCNC1C2CC3CC(C2)CC1C3 (stereo unspecified)	–	–	13	–	78	1	19 (≈ 6.3 µg/mL)	–	36	2.8	0.57 (≈ 0.189 µg/mL)	338	1.8	IC50 [7]: 100 µM; IC50 (Squalene synthase): 100 µM
CC(C)=CCC/C(C)=C/CNCCOc1ccccc1	62	11	220	117 (≈ 32 µg/mL)	–	–	44 (≈ 12 µg/mL)	74	2500	51	23 (≈ 6.29 µg/mL)	23	4.6	–
CC(C)=CCC/C(C)=C/CNCCCOC1C2CC3CC(C2)CC1C3 (stereo unspecified)	8.7	7.8	6.7	23 (≈ 7.95 µg/mL)	50	1.1	18 (≈ 6.22 µg/mL)	19	4.8	2.4	4.6 (≈ 1.59 µg/mL)	9.8	1.9	–
CC(C)=CCC/C(C)=C/COCC(=O)NC1C2CC3CC(C2)CC1C3 (stereo unspecified)	49	–	–	–	150	7.4	72 (≈ 24.9 µg/mL)	–	280	11	34 (≈ 11.7 µg/mL)	27	16	–
CC(C)=CCC/C(C)=C/CNCCOC(C)(C)C	–	174	–	–	150	4.7	198 (≈ 50.2 µg/mL)	–	9500	13	24 (≈ 6.08 µg/mL)	178	4.6	–
N#CC(C#N)=NNc1cccc(Cl)c1	–	–	–	–	–	–	–	–	–	–	–	–	–	Activity [1]: Active
